Test results: ChEMBL document CHEMBL5303300, “EUbOPEN Chemogenomics Library - Multiplex” (2023)
“And” between values parts separate entries of the source, which are not always exact repeats. Equal entries are not always repeated.

System: Fibroblast
Test: Multiplex assay against human fibroblast
Type: toxicity, cell-based
Settings: number of replicates 2
Procedure, shortened: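 Values for tubulin, mitochondrial-mass and membrane-permeability phenotypes are per cents of cells with healthy nuclei. These cells were identified by CellPathfinder machine-learning gating of live cells that had been stained at seeding with Hoechst33342, BioTracker Green Microtubule Cytoskeleton Dye, MitoTracker Red and Annexin V Alexa Fluor 680 and imaged on a CQ1 microscope at 37°C and 5% CO2 after compound addition. The gating first set Hoechst high-intensity objects apart from normal cells, then split normal cells into healthy, pyknosed or fragmented nuclei, and pyknosed cells into mitotic or apoptotic.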

[1] = 12 h, 1 µM, compound concentration 1 uM
[2] = 12 h, 10 µM, compound concentration 10 uM
[3] = 24 h, 1 µM, compound concentration 1 uM
[4] = 24 h, 10 µM, compound concentration 10 uM
[5] = 48 h, 1 µM, compound concentration 1 uM
[6] = 48 h, 10 µM, compound concentration 10 uM

## COc1cc(N(C)c2ccnc3ccc(C(F)(F)F)cc23)cc(OC)c1OC
[1]
  Population Apoptotic (%): 43% and 38%
  Population Fragmented Nuclei (%): 7% and 10%
  Population Healthy Nuclei (%): 68% and 65%
  Population Hoechst High Intensity Objects (%): 0%
  Population Membrane Permeable-Phenotype (%): 10% and 7%
  Population Mitochondria Different-Phenotype (%): 0%
  Population Mitotic Cells (%): 56% and 61%
  Population Normal (%): 100% and 99%
  Population Pyknosed Nuclei (%): 23% and 24%
  Population Tubulin-Different-Phenotype (%): 21% and 18%
  Total Cell Count: 216 and 225
[2]
  Population Apoptotic (%): 48% and 39%
  Population Fragmented Nuclei (%): 6% and 11%
  Population Healthy Nuclei (%): 77% and 63%
  Population Hoechst High Intensity Objects (%): 0%
  Population Membrane Permeable-Phenotype (%): 4% and 9%
  Population Mitochondria Different-Phenotype (%): 5% and 4%
  Population Mitotic Cells (%): 51% and 60%
  Population Normal (%): 100%
  Population Pyknosed Nuclei (%): 15% and 24%
  Population Tubulin-Different-Phenotype (%): 33% and 40%
  Total Cell Count: 175 and 219
[3]
  Population Apoptotic (%): 48% and 50%
  Population Fragmented Nuclei (%): 7% and 13%
  Population Healthy Nuclei (%): 69% and 59%
  Population Hoechst High Intensity Objects (%): 0%
  Population Membrane Permeable-Phenotype (%): 8% and 4%
  Population Mitochondria Different-Phenotype (%): 1%
  Population Mitotic Cells (%): 51% and 49%
  Population Normal (%): 100% and 99%
  Population Pyknosed Nuclei (%): 23% and 27%
  Population Tubulin-Different-Phenotype (%): 24% and 14%
  Total Cell Count: 229 and 213
[4]
  Population Apoptotic (%): 60% and 54%
  Population Fragmented Nuclei (%): 9% and 12%
  Population Healthy Nuclei (%): 71% and 66%
  Population Hoechst High Intensity Objects (%): 0%
  Population Membrane Permeable-Phenotype (%): 4%
  Population Mitochondria Different-Phenotype (%): 3% and 6%
  Population Mitotic Cells (%): 39% and 45%
  Population Normal (%): 100% and 99%
  Population Pyknosed Nuclei (%): 18% and 20%
  Population Tubulin-Different-Phenotype (%): 27% and 30%
  Total Cell Count: 176 and 216
[5]
  Population Apoptotic (%): 66% and 47%
  Population Fragmented Nuclei (%): 8% and 14%
  Population Healthy Nuclei (%): 73% and 61%
  Population Hoechst High Intensity Objects (%): 0%
  Population Membrane Permeable-Phenotype (%): 1% and 7%
  Population Mitochondria Different-Phenotype (%): 0%
  Population Mitotic Cells (%): 33% and 52%
  Population Normal (%): 100%
  Population Pyknosed Nuclei (%): 18% and 23%
  Population Tubulin-Different-Phenotype (%): 10% and 12%
  Total Cell Count: 229 and 214
[6]
  Population Apoptotic (%): 64% and 75%
  Population Fragmented Nuclei (%): 9% and 12%
  Population Healthy Nuclei (%): 72% and 70%
  Population Hoechst High Intensity Objects (%): 0%
  Population Membrane Permeable-Phenotype (%): 0% and 1%
  Population Mitochondria Different-Phenotype (%): 3% and 5%
  Population Mitotic Cells (%): 35% and 24%
  Population Normal (%): 99% and 100%
  Population Pyknosed Nuclei (%): 18% and 16%
  Population Tubulin-Different-Phenotype (%): 35% and 25%
  Total Cell Count: 173 and 226
